# According to ChEMBL document CHEMBL3045708, “Potential antagonistic effects of nine natural fatty acids against Meloidogyne incognita” (2012):
# Experiments:
# Type in all cases: functional
# Meloidogyne incognita [1] = experiment: Nematicidal activity against Meloidogyne incognita (root-knot nematode) assessed as cumulative percentage of egg hatching at 25 degC at 100 umol/L on day 21 (SDW control = 44.87 +/- 3.93%)
# Outline: (§1)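 Eggs (500 in 1 mL suspension) held on a 1 cm sieve of 35 μm pore, set in the center well of a 24-well plate. About 2 mL of fatty acid solution (final 100, 1000 or 2000 μmol/L) was added, reaching only the sieve bottom. The fatty acid was dissolved in acetone/Tween-80/DMSO medium and diluted with sterile distilled water. SDW and medium served as controls. One treatment per plate, six replicates, parafilm-sealed, 25 °C. Hatched J2s were counted and the solution renewed on days 3, 7, 14 and 21; values are cumulative % hatch as mean ± SE.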
# Meloidogyne incognita [2] = experiment: Nematicidal activity against Meloidogyne incognita (root-knot nematode) assessed as cumulative percentage of egg hatching at 25 degC at 2000 umol/L on day 7 (SDW control = 12.63 +/- 3.84%); outline: as §1
# Meloidogyne incognita [3] = experiment: Nematicidal activity against second-stage juvenile of Meloidogyne incognita (root-knot nematode) assessed as mortality at 25 degC at 1000 umol/L after 12 hr (reference value: 1.79 to 3.30%)
# Meloidogyne incognita [4] = experiment: Nematicidal activity against Meloidogyne incognita (root-knot nematode) assessed as cumulative percentage of egg hatching at 25 degC at 2000 umol/L on day 3 (SDW control = 0.57 +/- 0.37%); outline: as §1
# Meloidogyne incognita [5] = experiment: Nematicidal activity against Meloidogyne incognita (root-knot nematode) root-knot nematodes assessed as cumulative percentage of egg hatching at 25 degC at 100 umol/L on day 3 (SDW control = 0.57 +/- 0.37%); outline: as §1
# Meloidogyne incognita [6] = experiment: Nematicidal activity against Meloidogyne incognita (root-knot nematode) assessed as cumulative percentage of egg hatching at 25 degC at 1000 umol/L on day 3 (SDW control = 0.57 +/- 0.37%); outline: as §1
# Meloidogyne incognita [7] = experiment: Nematicidal activity against second-stage juvenile of Meloidogyne incognita (root-knot nematode) assessed as mortality at 25 degC at 100 umol/L after 12 hr (reference value: 1.79 to 3.30%)
# Meloidogyne incognita [8] = experiment: Nematicidal activity against second-stage juvenile of Meloidogyne incognita (root-knot nematode) assessed as mortality at 25 degC at 100 umol/L after 24 hr (reference value: 1.47 to 2.51%)
# Meloidogyne incognita [9] = experiment: Nematicidal activity against Meloidogyne incognita (root-knot nematode) assessed as cumulative percentage of egg hatching at 25 degC at 1000 umol/L on day 14 (SDW control = 35.77 +/- 4.48%); outline: as §1
# Meloidogyne incognita [10] = experiment: Nematicidal activity against Meloidogyne incognita (root-knot nematode) assessed as cumulative percentage of egg hatching at 25 degC at 100 umol/L on day 14 (SDW control = 35.77 +/- 4.48%); outline: as §1
# Meloidogyne incognita [11] = experiment: Nematicidal activity against Meloidogyne incognita (root-knot nematode) assessed as cumulative percentage of egg hatching at 25 degC at 2000 umol/L on day 14 (SDW control = 35.77 +/- 4.48%); outline: as §1
# Meloidogyne incognita [12] = experiment: Nematicidal activity against second-stage juvenile of Meloidogyne incognita (root-knot nematode) assessed as mortality at 25 degC at 1000 umol/L after 24 hr Rvb = 1.47 to 2.51%)
# Meloidogyne incognita [13] = experiment: Nematicidal activity against Meloidogyne incognita (root-knot nematode) assessed as cumulative percentage of egg hatching at 25 degC at 1000 umol/L on day 7 (SDW control = 12.63 +/- 3.84%); outline: as §1
# Meloidogyne incognita [14] = experiment: Nematicidal activity against second-stage juvenile of Meloidogyne incognita (root-knot nematode) assessed as mortality at 25 degC at 2000 umol/L after 12 hr (reference value: 1.79 to 3.30%)
# Meloidogyne incognita [15] = experiment: Nematicidal activity against second-stage juvenile of Meloidogyne incognita (root-knot nematode) assessed as mortality at 25 degC at 2000 umol/L after 24 hr Rvb = 1.47 to 2.51%)
# Meloidogyne incognita [16] = experiment: Nematicidal activity against Meloidogyne incognita (root-knot nematode) assessed as cumulative percentage of egg hatching at 25 degC at 2000 umol/L on day 21 (SDW control = 44.87 +/- 3.93%); outline: as §1
# Meloidogyne incognita [17] = experiment: Nematicidal activity against Meloidogyne incognita (root-knot nematode) assessed as cumulative percentage of egg hatching at 25 degC at 100 umol/L on day 7 (SDW control = 12.63 +/- 3.84%); outline: as §1
# Meloidogyne incognita [18] = experiment: Nematicidal activity against Meloidogyne incognita (root-knot nematode) assessed as cumulative percentage of egg hatching at 25 degC at 1000 umol/L on day 21 (SDW control = 44.87 +/- 3.93%); outline: as §1
Structure (SMILES),Activity (Meloidogyne incognita [1]) [%],Activity (Meloidogyne incognita [2]) [%],mortality at 1000 µM (Meloidogyne incognita [3]) [%],Activity (Meloidogyne incognita [4]) [%],Activity (Meloidogyne incognita [5]) [%],Activity (Meloidogyne incognita [6]) [%],mortality at 100 µM (Meloidogyne incognita [7]) [%],mortality at 100 µM (Meloidogyne incognita [8]) [%],Activity (Meloidogyne incognita [9]) [%],Activity (Meloidogyne incognita [10]) [%],Activity (Meloidogyne incognita [11]) [%],mortality at 1000 µM (Meloidogyne incognita [12]) [%],Activity (Meloidogyne incognita [13]) [%],mortality at 2000 µM (Meloidogyne incognita [14]) [%],mortality at 2000 µM (Meloidogyne incognita [15]) [%],Activity (Meloidogyne incognita [16]) [%],Activity (Meloidogyne incognita [17]) [%],Activity (Meloidogyne incognita [18]) [%]
CCCCC/C=C\C/C=C\CCCCCCCC(=O)O [LINOLEIC ACID],37.97,2.3,4.72,0.33,0.33,0.13,3.12,3.72,20.43,29.8,5.87,3.3,6.6,3.41,5.1,11.33,6.17,29.47
CCCCCCCCCCCC(=O)O [DODECANOATE],27.1,7.57,21.3,1.6,0.5,3.67,1.22,15.8,20.37,20.1,17.47,2.46,12.7,38,41.3,20.77,4.73,24.17
CCCCCCCCCCCCCCCC(=O)O [PALMITIC ACID],22.3,6.63,6.71,0.7,1.13,0.23,3.33,3.36,9.53,15.07,17.23,3.03,2.8,5.44,4.91,20.17,5.73,13.4
CCCCCC(=O)O [HEXANOATE],15.97,6.4,1.09,0.8,0.87,2.77,0.39,1.5,16.67,9.57,14.4,2.29,7.67,2.02,4.44,19.67,2.97,21.2
CCCCCCCCCCCCCC(=O)O [MYRISTIC ACID],27.67,1.53,2.29,0.27,1.8,0.37,1.31,2.46,12.93,18.4,12,1.57,1.47,2.11,3.76,20,8.87,23.97
CCCCCCCC(=O)O [OCTANOIC ACID],30.93,,65.6,0.73,2.3,2.6,1.65,40.5,16.87,23.63,13.07,1.08,9.03,49.9,56.4,15.07,8.6,21
CCCC(=O)O [BUTYRIC ACID],20.37,4.47,3.34,0.67,1.6,2,2.55,2.91,17.17,13.9,8.17,2.34,7.87,3.23,3.28,14.13,6.7,21.47
CCCCCCCCCC(=O)O [DECANOIC ACID],25.93,2.07,16.9,0.23,0.43,0.97,2.01,5.16,11.5,19.57,4.8,1.63,4.77,25.2,61,7.1,4.73,16.4
CCCCCCCC/C=C\CCCCCCCC(=O)O [OLEIC ACID],24.93,7.47,4.52,1.23,1.47,0.67,3.54,3.54,18.53,16.6,16.53,2.42,6.03,4.49,4.58,21.8,6.07,25.57
